The values that follow come from ChEMBL document CHEMBL4130374, “Discovery of 9H-purins as potential tubulin polymerization inhibitors: Synthesis, biological evaluation and structure-activity relationships” (Eur J Med Chem, 2017).

Series [1] relates to K562. The series is described as follows: Antiproliferative activity against human K562 cells after 48 hrs by MTT assay. The series is classed as functional. Particulars: K562, 48 h. In short, it runs like this: (§1)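 Log-phase cells, harvested by trypsinization, seeded 24 h, then exposed to a range of compound concentrations for 48 h. Culture in RPMI 1640 with 4% FBS, penicillin/streptomycin, 37°C, 5% CO2. DMSO below 1% final; 5-Fu as positive control. Readout is MTT (0.5 mg/mL, 4 h), formazan dissolved in DMSO, absorbance at 570 nm. GI50 = 50% growth inhibition versus untreated cells; means ± SD of at least two independent experiments.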
A general note: Formazan colour is commonly taken as a measure of viable cells.

The subject of series [2] is AGS. The series is described as follows: Antiproliferative activity against human AGS cells after 48 hrs by MTT assay. It is filed as functional. In short, it runs like this:
as §1

The test system of series [3] is SH-SY5Y. Briefly: Antiproliferative activity against human SH-SY5Y cells after 48 hrs by MTT assay. It is filed as functional. In short, it runs like this:
as §1

Series [4] relates to Tubulin (Sus scrofa). Briefly: Inhibition of pig brain tubulin polymerization at 10 uM by spectrophotometry relative to control.
In series [5] the test system is AGS. The series is described as follows: Induction of apoptosis in human AGS cells assessed as early apoptotic cells at 0.5 uM after 24 hrs by Annexin V-FITC/propidium iodide-double staining based flow cytometry (reference value: 12.80%). The series is classed as functional. A general note: In flow cytometry, cells or beads pass a laser one at a time.
Series [6] relates to AGS. The series is described as follows: Induction of apoptosis in human AGS cells assessed as necrotic cells at 0.25 uM after 24 hrs by Annexin V-FITC/propidium iodide-double staining based flow cytometry (reference value: 0.40%). The series is classed as functional.
Series [7] deals with AGS. Briefly: Cell cycle arrest in human AGS cells assessed as accumulation at S phase at 1 uM after 24 hrs by propidium iodide staining based flow cytometry (reference value: 37.94%). It is filed as functional. The essentials:
(§2)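 Cells washed twice in ice-cold PBS, fixed in ice-cold 70% ethanol, treated with 0.1 mg/mL RNase, stained with propidium iodide. Phase distribution determined by flow cytometry.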

Series [8] relates to AGS. Briefly: Cell cycle arrest in human AGS cells assessed as accumulation at S phase at 0.5 uM after 24 hrs by propidium iodide staining based flow cytometry (reference value: 37.94%). It is filed as functional. In short, it runs like this:
as §2

Series [9] relates to AGS. The series is described as follows: Induction of apoptosis in human AGS cells assessed as early apoptotic cells at 0.25 uM after 24 hrs by Annexin V-FITC/propidium iodide-double staining based flow cytometry (reference value: 12.80%). It is filed as functional.
Series [10] relates to AGS. Briefly: Cell cycle arrest in human AGS cells assessed as accumulation at S phase at 0.25 uM after 24 hrs by propidium iodide staining based flow cytometry (reference value: 37.94%). The series is classed as functional. In short, it runs like this: as §2
Series [11] is described as follows: Cytotoxicity against mouse HT22 cells after 48 hrs by MTT assay. The series is classed as cell-based, HT-22. In short, it runs like this:
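MTT readout after 48 h exposure; CC50 is the 50% cytotoxic concentration, mean of three repeated experiments.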

The test system of series [12] is AGS. The series is described as follows: Induction of apoptosis in human AGS cells after 24 hrs by Annexin V-FITC/propidium iodide-double staining based flow cytometry. The series is classed as functional, cell-based.
Series [13] concerns AGS. The series is described as follows: Induction of apoptosis in human AGS cells assessed as late apoptotic cells at 0.5 uM after 24 hrs by Annexin V-FITC/propidium iodide-double staining based flow cytometry (reference value: 16.90%). It is filed as functional.
Series [14] relates to AGS. Briefly: Cell cycle arrest in human AGS cells assessed as accumulation at G0/G1 phase at 0.25 uM after 24 hrs by propidium iodide staining based flow cytometry (reference value: 52.87%). It is filed as functional. The essentials: as §2
A short description of series [15]: Selectivity index, ratio of GI50 for mouse HT22 cells to GI50 for human SH-SY5Y cells. The series is classed as toxicity. Particulars: HT22 cells and SH-SY5Y cells, read-out: RatioGI50.
In series [16] the test system is AGS. Briefly: Induction of apoptosis in human AGS cells assessed as viable cells at 0.25 uM after 24 hrs by Annexin V-FITC/propidium iodide-double staining based flow cytometry (reference value: 69.90%). The series is classed as functional. The settings on record: read-out: Activity.
Series [17] relates to AGS. Briefly: Cell cycle arrest in human AGS cells assessed as accumulation at G2/M phase at 0.25 uM after 24 hrs by propidium iodide staining based flow cytometry (reference value: 9.18%). It is filed as functional. The essentials: as §2
In series [18] the test system is AGS. The series is described as follows: Cell cycle arrest in human AGS cells assessed as accumulation at G2/M phase after 24 hrs by propidium iodide staining based flow cytometry. The series is classed as functional. In short, it runs like this: as §2
The test system of series [19] is AGS. The series is described as follows: Cell cycle arrest in human AGS cells assessed as accumulation at S phase at 2 uM after 24 hrs by propidium iodide staining based flow cytometry (reference value: 37.94%). It is filed as functional. The essentials:
as §2

Series [20] concerns AGS. Briefly: Cell cycle arrest in human AGS cells assessed as accumulation at G0/G1 phase at 0.5 uM after 24 hrs by propidium iodide staining based flow cytometry (reference value: 52.87%). It is filed as functional. In short, it runs like this: as §2
Series [21] can be described thus: Selectivity index, ratio of GI50 for mouse HT22 cells to GI50 for human AGS cells. It is filed as toxicity. The settings on record: HT22 cells and AGS cells, read-out: RatioGI50.
Series [22] concerns AGS. Briefly: Cell cycle arrest in human AGS cells assessed as accumulation at G2/M phase at 1 uM after 24 hrs by propidium iodide staining based flow cytometry (reference value: 9.18%). It is filed as functional. In short, it runs like this:
as §2

Series [23] relates to AGS. Briefly: Cell cycle arrest in human AGS cells assessed as accumulation at G0/G1 phase at 1 uM after 24 hrs by propidium iodide staining based flow cytometry (reference value: 52.87%). It is filed as functional. The essentials:
as §2

For series [24], the system named is AGS. The series is described as follows: Induction of apoptosis in human AGS cells assessed as late apoptotic cells at 0.25 uM after 24 hrs by Annexin V-FITC/propidium iodide-double staining based flow cytometry (reference value: 16.90%). It is filed as functional.
For series [25], the system named is AGS. Briefly: Cell cycle arrest in human AGS cells assessed as accumulation at G2/M phase at 0.5 uM after 24 hrs by propidium iodide staining based flow cytometry (reference value: 9.18%). It is filed as functional. The essentials: as §2
Series [26] concerns AGS. Briefly: Cell cycle arrest in human AGS cells assessed as accumulation at G2/M phase at 2 uM after 24 hrs by propidium iodide staining based flow cytometry (reference value: 9.18%). The series is classed as functional. The essentials: as §2
The test system of series [27] is AGS. Briefly: Cell cycle arrest in human AGS cells assessed as accumulation at G0/G1 phase at 2 uM after 24 hrs by propidium iodide staining based flow cytometry (reference value: 52.87%). It is filed as functional. The essentials: as §2
The test system of series [28] is AGS. Briefly: Induction of apoptosis in human AGS cells assessed as viable cells at 0.5 uM after 24 hrs by Annexin V-FITC/propidium iodide-double staining based flow cytometry (reference value: 69.90%). The series is classed as functional. Particulars: read-out: Activity.
The test system of series [29] is AGS. The series is described as follows: Induction of apoptosis in human AGS cells assessed as necrotic cells at 0.5 uM after 24 hrs by Annexin V-FITC/propidium iodide-double staining based flow cytometry (reference value: 0.40%). The series is classed as functional.
The subject of series [30] is AGS. The series is described as follows: Cell cycle arrest in human AGS cells assessed as accumulation at S phase at 50 nM after 24 hrs by propidium iodide staining based flow cytometry (reference value: 37.94%). The series is classed as functional. In short, it runs like this: as §2
The subject of series [31] is AGS. The series is described as follows: Cell cycle arrest in human AGS cells assessed as accumulation at G2/M phase at 50 nM after 24 hrs by propidium iodide staining based flow cytometry (reference value: 9.18%). The series is classed as functional. In short, it runs like this: as §2
In series [32] the test system is AGS. The series is described as follows: Cell cycle arrest in human AGS cells assessed as accumulation at G0/G1 phase at 50 nM after 24 hrs by propidium iodide staining based flow cytometry (reference value: 52.87%). The series is classed as functional. In short, it runs like this:
as §2

For `COc1ccc(N(C)c2nc(Cl)nc3c2ncn3Cc2ccc(OC)c(OC)c2)cc1`, the 50% growth inhibitory concentration (GI50) in series [1] was found to be 27 µM; in series [2] it was 56 µM; in series [3] it was 7.3 µM. The inhibition in series [4] was 25%.

Turning to `COc1ccc(Cn2cnc3c(Cl)nc(Cl)nc32)cc1OC`, the GI50 came out at 7 µM in series [1], 11 µM in series [2] and 5.5 µM in series [3]. The compound further had an inhibition in series [4] of 22%.

In the case of `COc1ccc(N(C)c2nc(Cl)nc3c2ncn3C)cc1`, the Activity in [5] worked out at 12.35%; in series [6], 2.25%; in series [7], 38.2%; in series [8], 39.98%; in series [9] it was 10.45%; in series [10] it was 39.78%. For the same compound, the Activity result in series [12] is “Dose-dependent effect”; in series [13], 27.6%; in series [14], 50.11%; in series [17] it was 10.11%; in series [18], “Dose-dependent effect”; in series [19] it was 14.87%. The Activity in series [20] amounted to 47.34%; in [22], 25.18%; in series [23], 36.62%; in [24], 23.8%; in series [25], 12.68%; in series [26], 63.49%. In addition, the results for the Activity in [27] and in series [29] were 21.64% and 0.85%, respectively. Moreover, the 50% growth inhibitory concentration (GI50) amounted to 2.3 µM in series [1], 0.26 µM in [2] and 3.4 µM in [3]. Moreover, the 50% cytotoxic concentration (CC50) at 48 h in series [11] is over 100 µM. Besides, the figures for the selectivity ratio in series [15] and in [21] were 23 and 430, respectively. For the same compound, in series [16], the viability at 0.25 µM is 63.5%. In series [4], this compound came in with an inhibition of 41%. The viability at 0.5 µM in series [28] was found to be 59.2%.

Consider `COc1ccc(N(C)c2nc(Cl)nc3[nH]cnc23)cc1`, for which the GI50 in series [1] is over 100 µM; in [2] it was 30 µM; in series [3], over 100 µM.

Turning to `COc1ccc(N(C)c2ncnc3c2ncn3C)cc1`, the GI50 in [1], in [2] and in series [3] was over 100 µM each time.

In the case of `COc1ccc(Cn2cnc3c(Cl)ncnc32)cc1`, the GI50 is over 50 µM in [1], 29 µM in [2] and over 50 µM in series [3].

Take `COc1ccc(Cn2cnc3c(Cl)ncnc32)cc1OC`: the figures for the 50% growth inhibitory concentration (GI50) in [1], in [2] and in [3] were over 50 µM, over 100 µM and over 100 µM, respectively.

Turning to `COc1cc(Cn2cnc3c(Cl)ncnc32)cc(OC)c1OC`, the GI50 was over 50 µM in series [1], over 50 µM in [2] and over 100 µM in series [3].

`COc1ccc(Cn2cnc3c(Cl)nc(Cl)nc32)cc1`: the figures for the GI50 in series [1], in series [2] and in [3] were 36 µM, 19 µM and 7.7 µM, respectively. In series [4], this compound gave an inhibition of 25%.

As for `COc1cc2c(c(OC)c1OC)-c1ccc(OC)c(=O)cc1[C@@H](NC(C)=O)CC2` [COLCHICINE], the GI50 in series [1] came out at 0.02 µM; in series [2] it was 0.04 µM; in [3], 0.04 µM. The Activity in series [30] is given as 12.58%; in [31], 86.22%; in series [32] it was 1.2%.

On to `COc1ccc(Cn2cnc3c(N(C)c4ccc(OC)cc4)nc(Cl)nc32)cc1`, for which the figures for the GI50 in [1], in series [2] and in series [3] were over 100 µM, over 100 µM and 31 µM, respectively.

The term GI50 denotes the concentration giving 50% growth inhibition. Lower therefore signals greater sensitivity of the cells. One may read the inhibition as the change of the read-out against control, counted positive when it falls. High values mean strong suppression, low ones little suppression. The term CC50 denotes the concentration giving 50% cytotoxicity. Low readings indicate greater toxicity to the cells, high ones lower toxicity to the cells.
